Data on 29 compounds can be found in ChEMBL document CHEMBL1833896, “Acylglycinamides as inhibitors of glycine transporter type 1” (Bioorg Med Chem Lett, 2011).

Data set [1] can be described thus: Lipophilicity, log D of the compound. The data set is classed as physicochemical. Conditions: chromatographic hydrophobicity index (CHI) method. The procedure, abridged: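 Lipophilicity was measured by a chromatographic method.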
Data set [2] in a line: Intrinsic clearance in rat microsomes. It counts as ADME, Microsome.
A short description of data set [3]: Intrinsic clearance in human microsomes. It counts as ADME, Microsome.
The species named for the next data set is Rattus norvegicus. In words: Liver blood flow in rat. It counts as ADME, organism-based.
A short description of data set [4]: Ratio of drug level in brain to blood in rat. The data set is classed as ADME, tissue-based. Conditions: read-out: BBR.
Data set [5] is described as follows: Oral bioavailability in rat. The data set is classed as ADME, organism-based. Conditions: in vivo.

As for `O=C(CN(CC1CC1)C(=O)c1ccc(-c2ccccn2)cc1)Nc1cc(F)cc(F)c1`, in data set [1], the logD is 3.1. In addition, the CL in data set [2] was 5 mL/min/g; in data set [3], < 0.5 mL/min/g.
The like results for `O=C(CN(C(=O)c1ccc(-c2ccccn2)cc1)C1CCCC1)Nc1cc(F)cc(F)c1` were, in that order, 3.4, 3.7 mL/min/g and 1.9 mL/min/g.
Taken in the same sequence, the figures for `CC(C)N(CC(=O)Nc1cc(F)cc(F)c1)C(=O)c1ccc(-c2ccccn2)cc1` were 3, 1.8 mL/min/g and < 0.5 mL/min/g.
In turn, `O=C(CN(C(=O)c1ccc(-c2ccccn2)cc1)C1CCOCC1)Nc1cc(F)cc(F)c1` returned a QH in the data set listed under Rattus norvegicus of 75%. In data set [1], this compound came in with a pH-dependent lipophilicity (logD) of 2.5. In addition, the CL in data set [2] is 0.6 mL/min/g; in data set [3] it was < 0.5 mL/min/g. In addition, in data set [4], the Kp was found to be 0.2. The bioavailability in data set [5] was determined as 25%.
Compound `CCC(C)N(CC(=O)Nc1cc(F)cc(F)c1)C(=O)c1ccc(-c2ccccn2)cc1` (configuration not stated) yielded a logD in data set [1] of 3.3. Also, the CL was 3.8 mL/min/g in data set [2] and 4.3 mL/min/g in data set [3].
Taken in the same sequence, the figures for `O=C(CN(CC1CCC1)C(=O)c1ccc(-c2ccccn2)cc1)Nc1cc(F)cc(F)c1` were 3.5, 4.8 mL/min/g and 2 mL/min/g.
Compound `COCC(C)N(CC(=O)Nc1cc(F)cc(F)c1)C(=O)c1ccc(-c2ccccn2)cc1` (configuration not stated) gave a logD in data set [1] of 3. The CL was 4.2 mL/min/g in data set [2] and 5.8 mL/min/g in data set [3].
Turning to `COCCN(CC(=O)Nc1cc(F)cc(F)c1)C(=O)c1ccc(-c2ccccn2)cc1`, the CL in data set [2] turned out to be 3 mL/min/g; in data set [3] it was 1.5 mL/min/g.
For the compound `CCC(COC)N(CC(=O)Nc1cc(F)cc(F)c1)C(=O)c1ccc(-c2ccccn2)cc1` (configuration not stated), the pH-dependent lipophilicity (logD) in data set [1] is 3.3. In addition, the results for the CL in data set [2] and in data set [3] were 6.7 mL/min/g and 9.6 mL/min/g, respectively.
For `O=C(CN(C(=O)c1ccc(-c2ccccn2)cc1)C1CCOC1)Nc1cc(F)cc(F)c1` (configuration not stated), in data set [1], the logD is 2.5. Moreover, the CL turned out to be 3.2 mL/min/g in data set [2] and 3.9 mL/min/g in data set [3].
`COc1ccc(C(=O)N(CC(=O)Nc2cc(F)cc(F)c2)C2CCCCC2)cc1` displayed a logD in data set [1] of 3.7.
Still for that read-out and setting: the figure for `CN1CCC(C(=O)N(CC(=O)Nc2cc(F)cc(F)c2)C2CCCCC2)CC1` is 1.8; for `O=C(CN(C(=O)C1CCOCC1)C1CCCCC1)Nc1cc(F)cc(F)c1` it is 3.
Same read-out and setting: next, `O=C(CN(C(=O)c1cccnc1)C1CCCCC1)Nc1cc(F)cc(F)c1`: 2.7.
As for `Cn1ccc(C(=O)N(CC(=O)Nc2cc(F)cc(F)c2)C2CCCCC2)n1`, in data set [1], the log distribution coefficient (logD) was 3.
The same measure, in the same setting: the figure for `CN(C)CCOc1ccc(C(=O)N(CC(=O)Nc2cc(F)cc(F)c2)C2CCCCC2)cc1` is 2.4.
In turn, `O=C(CN(C(=O)c1ccc(-n2ccnc2)cc1)C1CCCCC1)Nc1cc(F)cc(F)c1` had a logD in data set [1] of 2.7. Further, the CL in data set [2] worked out at 1.2 mL/min/g; in data set [3], 6.1 mL/min/g.
As for `O=C(CN(C(=O)c1ccc(N2CCCC2)nc1)C1CCCCC1)Nc1cc(F)cc(F)c1`, in data set [1], the logD came out at 3.6.
In data set [1], `O=C(CN(C(=O)c1ccc(N2CCCC2)cc1)C1CCCCC1)Nc1cc(F)cc(F)c1` displayed a logD of 4.5.
`O=C(CN(C(=O)c1ccc(-c2ccccn2)cc1)C1CCCCC1)Nc1cc(F)cc(F)c1` showed a logD in data set [1] of 3.7. Also, the CL in data set [2] was found to be 15.4 mL/min/g; in data set [3] it was 5.2 mL/min/g.
The compound `COc1ccc(C(=O)N(Cc2[nH]ncc2-c2ccccc2)C2CCCCC2)cc1` had a log distribution coefficient (logD) in data set [1] of 3.1.
Same read-out and setting: next, `COc1ccc(C(=O)N(Cc2c(C)noc2-c2ccccc2)C2CCCCC2)cc1`: 4.1.
Turning to `COc1ccc(C(=O)N(Cc2csc(-c3ccccc3)n2)C2CCCCC2)cc1`, in data set [1], the logD amounted to 4.6.
Consider `COc1ccc(C(=O)N(Cc2c[nH]c(-c3ccccc3)n2)C2CCCCC2)cc1`, for which, in data set [1], the logD was 2.9.
Regarding `COc1ccc(C(=O)N(Cc2cn(-c3ccccc3)nn2)C2CCCCC2)cc1`, the pH-dependent lipophilicity (logD) in data set [1] turned out to be 3.5.
Still for that read-out and setting: the figure for `COc1ccc(C(=O)N(Cc2ccc(-c3ccc(Cl)cc3)o2)C2CCCCC2)cc1` is 5; for `COc1ccc(C(=O)N(Cc2cc(-c3ccccc3)on2)C2CCCCC2)cc1` it is 4.2.
Turning to `CC(C)CN(CC(=O)Nc1cc(F)cc(F)c1)C(=O)c1ccc(-c2ccccn2)cc1`, the logD in data set [1] is 3.3. Moreover, the CL in data set [2] came to 4.9 mL/min/g; in data set [3], 1.3 mL/min/g.
In the data set listed under Rattus norvegicus, `O=C(CN(C(=O)c1ccc(-c2ccccn2)cc1)C1CCCOC1)Nc1cc(F)cc(F)c1` (racemic) returned a QH of 75%. In data set [1], this compound showed a logD of 2.7. The CL turned out to be 2 mL/min/g in data set [2] and 2.9 mL/min/g in data set [3]. In addition, the Kp in data set [4] amounted to 0.2. The compound also yielded a bioavailability in data set [5] of 15%.
